Results: ChEMBL document CHEMBL1148671, “Synthesis and antibacterial activity of C12 des-methyl ketolides” (2006)
Converted amounts (≈) assume the structure as drawn.

Tests used:
Assay type in all cases: functional
Streptococcus pneumoniae [1] = test: Antibacterial activity against erythromycin-resistant Streptococcus pneumoniae mef S 3427 by broth microdilution method
Staphylococcus aureus [2] = test: Antibacterial activity against Staphylococcus aureus 33591 by broth microdilution method
Method in brief: (§1)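 In vitro activity was read as the minimum inhibitory concentration (MIC) by broth microdilution and reported in μg/mL. The S. pneumoniae panel included erythromycin-resistant strains carrying mef or erm genes. Telithromycin and clarithromycin were run as comparators in every assay.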

Staphylococcus aureus [3] = test: Antibacterial activity against Staphylococcus aureus 29213 by broth microdilution method; conditions: ATCC29213; method in brief: as §1
Streptococcus pneumoniae [4] = test: Antibacterial activity against Streptococcus pneumoniae 297-749 by broth microdilution method; method in brief: as §1
Streptococcus pneumoniae [5] = test: Antibacterial activity against erythromycin-resistant Streptococcus pneumoniae erm 6849 by broth microdilution method
Streptococcus pneumoniae [6] = test: Antibacterial activity against erythromycin-resistant Streptococcus pneumoniae mef 5654 by broth microdilution method
Streptococcus pneumoniae [7] = test: Antibacterial activity against Streptococcus pneumoniae 280-962 by broth microdilution method; method in brief: as §1
Enterococcus faecalis [8] = test: Antibacterial activity against Enterococcus faecalis 29212 by broth microdilution method; method in brief: as §1
Haemophilus influenzae [9] = test: Antibacterial activity against Haemophilus influenzae 2762 by broth microdilution method; method in brief: as §1
[10] = tested on: Staphylococcus epidermidis; test: Antibacterial activity against Staphylococcus epidermidis 14990 by broth microdilution method; method in brief: as §1
[11] = tested on: Staphylococcus epidermidis; test: Antibacterial activity against Staphylococcus epidermidis f50654 by broth microdilution method; method in brief: as §1
Streptococcus pyogenes = test: Antibacterial activity against Streptococcus pyogenes 8668 by broth microdilution method; method in brief: as §1
Haemophilus influenzae [12] = test: Antibacterial activity against Haemophilus influenzae 49247 by broth microdilution method; method in brief: as §1
Streptococcus pneumoniae [13] = test: Antibacterial activity against Streptococcus pneumoniae 49619 by broth microdilution method; method in brief: as §1
Enterococcus faecalis [14] = test: Antibacterial activity against Enterococcus faecalis bc11148-2 by broth microdilution method; method in brief: as §1

Compound	MIC (Streptococcus pneumoniae [1]) [µg/mL]	MIC (Staphylococcus aureus [2]) [µg/mL]	MIC (Staphylococcus aureus [3]) [µg/mL]	MIC (Streptococcus pneumoniae [4]) [µg/mL]	MIC (Streptococcus pneumoniae [5]) [µg/mL]	MIC (Streptococcus pneumoniae [6]) [µg/mL]	MIC (Streptococcus pneumoniae [7]) [µg/mL]	MIC (Enterococcus faecalis [8]) [µg/mL]	MIC (Haemophilus influenzae [9]) [µg/mL]	MIC [10] [µg/mL]	MIC [11] [µg/mL]	MIC (Streptococcus pyogenes) [µg/mL]	MIC (Haemophilus influenzae [12]) [µg/mL]	MIC (Streptococcus pneumoniae [13]) [µg/mL]	MIC (Enterococcus faecalis [14]) [µg/mL]
CC[C@H]1OC(=O)[C@H](C)C(=O)[C@H](C)[C@@H](O[C@@H]2O[C@H](C)C[C@H](N(C)C)[C@H]2O)[C@](C)(OC)C[C@@H](C)C(=O)[C@H](C)[C@@H]2[C@@H]1OC(=O)N2CCCCn1cnc(-c2cccnc2)c1	0.2 (≈ 0.251 µM)	> 50	0.2 (≈ 0.251 µM)	≤ 0.05	0.2 (≈ 0.251 µM)	1.56 (≈ 1.95 µM)	≤ 0.05	0.1 (≈ 0.125 µM)	0.78 (≈ 0.977 µM)	0.78 (≈ 0.977 µM)	0.2 (≈ 0.251 µM)	≤ 0.05	6.25 (≈ 7.83 µM)	≤ 0.05	> 50
CC[C@H]1OC(=O)[C@H](C)C(=O)[C@H](C)[C@@H](O[C@@H]2O[C@H](C)C[C@H](N(C)C)[C@H]2O)[C@](C)(OC)C[C@@H](C)C(=O)[C@H](C)[C@@H]2[C@@H]1OC(=O)N2CCCC(C)(C)n1cnc(-c2cccnc2)c1	0.2 (≈ 0.242 µM)	> 50	0.2 (≈ 0.242 µM)	≤ 0.05	0.4 (≈ 0.484 µM)	1.56 (≈ 1.89 µM)	≤ 0.05	0.1 (≈ 0.121 µM)	1.56 (≈ 1.89 µM)	0.1 (≈ 0.121 µM)	0.1 (≈ 0.121 µM)	≤ 0.05	3.13 (≈ 3.79 µM)	≤ 0.05	1.56 (≈ 1.89 µM)
CC[C@H]1OC(=O)[C@H](C)C(=O)[C@H](C)[C@@H](O[C@@H]2O[C@H](C)C[C@H](N(C)C)[C@H]2O)[C@](C)(OC)C[C@@H](C)C(=O)[C@H](C)[C@@H]2[C@@H]1OC(=O)N2CCCCc1cnc2ccccc2c1	0.1 (≈ 0.128 µM)	> 50	0.4 (≈ 0.512 µM)	≤ 0.05	0.4 (≈ 0.512 µM)	0.2 (≈ 0.256 µM)	≤ 0.05	0.1 (≈ 0.128 µM)	1.56 (≈ 1.99 µM)	0.2 (≈ 0.256 µM)	0.4 (≈ 0.512 µM)	≤ 0.05	6.25 (≈ 7.99 µM)	≤ 0.05	12.5 (≈ 16 µM)
CC[C@H]1OC(=O)[C@H](C)C(=O)[C@H](C)[C@@H](O[C@@H]2O[C@H](C)C[C@H](N(C)C)[C@H]2O)[C@](C)(OC)C[C@@H](C)C(=O)[C@H](C)[C@@H]2[C@@H]1OC(=O)N2CCCCn1cnc(-c2ccc(OC)nc2)c1	0.1 (≈ 0.121 µM)	> 50	0.2 (≈ 0.242 µM)	≤ 0.05	50 (≈ 60.4 µM)	0.78 (≈ 0.942 µM)	≤ 0.05	≤ 0.05	1.56 (≈ 1.88 µM)	0.1 (≈ 0.121 µM)	0.2 (≈ 0.242 µM)	≤ 0.05	6.25 (≈ 7.55 µM)	≤ 0.05	6.25 (≈ 7.55 µM)
CC[C@H]1OC(=O)[C@H](C)C(=O)[C@H](C)[C@@H](O[C@@H]2O[C@H](C)C[C@H](N(C)C)[C@H]2O)[C@](C)(OC)C[C@@H](C)C(=O)[C@H](C)[C@@H]2[C@@H]1OC(=O)N2CCCC(C)(C)n1cnc2ncccc21	0.2 (≈ 0.25 µM)	> 50	0.2 (≈ 0.25 µM)	≤ 0.05	6.25 (≈ 7.81 µM)	1.56 (≈ 1.95 µM)	≤ 0.05	≤ 0.05	1.56 (≈ 1.95 µM)	0.1 (≈ 0.125 µM)	0.1 (≈ 0.125 µM)	≤ 0.05	6.25 (≈ 7.81 µM)	≤ 0.05	1.56 (≈ 1.95 µM)
CC[C@H]1OC(=O)[C@H](C)C(=O)[C@H](C)[C@@H](O[C@@H]2O[C@H](C)C[C@H](N(C)C)[C@H]2O)[C@](C)(OC)C[C@@H](C)C(=O)[C@H](C)[C@@H]2[C@@H]1OC(=O)N2CCCCc1ncc(-c2ccccc2)s1	0.1 (≈ 0.123 µM)	> 50	0.78 (≈ 0.958 µM)	≤ 0.05	25 (≈ 30.7 µM)	1.56 (≈ 1.92 µM)	≤ 0.05	0.4 (≈ 0.491 µM)	3.13 (≈ 3.84 µM)	0.78 (≈ 0.958 µM)	0.4 (≈ 0.491 µM)	0.2 (≈ 0.246 µM)	12.5 (≈ 15.4 µM)	≤ 0.05	6.25 (≈ 7.68 µM)
CC[C@H]1OC(=O)[C@H](C)C(=O)[C@H](C)[C@@H](O[C@@H]2O[C@H](C)C[C@H](N(C)C)[C@H]2O)[C@](C)(OC)C[C@@H](C)C(=O)[C@H](C)[C@@H]2[C@@H]1OC(=O)N2CCCCn1cnc(-c2ccc(Cl)nc2)c1	0.1 (≈ 0.12 µM)	> 50	0.2 (≈ 0.24 µM)	≤ 0.05	0.4 (≈ 0.481 µM)	0.78 (≈ 0.937 µM)	≤ 0.05	≤ 0.05	1.56 (≈ 1.87 µM)	0.1 (≈ 0.12 µM)	0.2 (≈ 0.24 µM)	≤ 0.05	6.25 (≈ 7.51 µM)	≤ 0.05	0.4 (≈ 0.481 µM)
CC[C@H]1OC(=O)[C@H](C)C(=O)[C@H](C)[C@@H](O[C@@H]2O[C@H](C)C[C@H](N(C)C)[C@H]2O)[C@](C)(OC)C[C@@H](C)C(=O)[C@H](C)[C@@H]2[C@@H]1OC(=O)N2CCCCc1ccc(-c2cccnc2)s1	0.1 (≈ 0.123 µM)	50 (≈ 61.4 µM)	0.2 (≈ 0.246 µM)	≤ 0.05	6.25 (≈ 7.68 µM)	0.4 (≈ 0.491 µM)	≤ 0.05	≤ 0.05	3.13 (≈ 3.84 µM)	0.2 (≈ 0.246 µM)	0.1 (≈ 0.123 µM)	≤ 0.05	12.5 (≈ 15.4 µM)	≤ 0.05	25 (≈ 30.7 µM)
CC[C@H]1OC(=O)[C@H](C)C(=O)[C@H](C)[C@@H](O[C@@H]2O[C@H](C)C[C@H](N(C)C)[C@H]2O)[C@](C)(OC)C[C@@H](C)C(=O)[C@H](C)[C@@H]2[C@@H]1OC(=O)N2CCCCn1cnc(-c2ccc(C)nc2)c1	0.4 (≈ 0.493 µM)	> 50	0.2 (≈ 0.246 µM)	≤ 0.05	50 (≈ 61.6 µM)	1.56 (≈ 1.92 µM)	≤ 0.05	0.1 (≈ 0.123 µM)	1.56 (≈ 1.92 µM)	0.2 (≈ 0.246 µM)	0.2 (≈ 0.246 µM)	≤ 0.05	3.13 (≈ 3.85 µM)	≤ 0.05	3.13 (≈ 3.85 µM)
CC[C@H]1OC(=O)[C@H](C)C(=O)[C@H](C)[C@@H](O[C@@H]2O[C@H](C)C[C@H](N(C)C)[C@H]2O)[C@](C)(OC)C[C@@H](C)C(=O)[C@H](C)[C@@H]2[C@@H]1OC(=O)N2CCCCn1cnc(-c2ccc(F)nc2)c1	0.78 (≈ 0.956 µM)	> 50	0.2 (≈ 0.245 µM)	≤ 0.05	12.5 (≈ 15.3 µM)	0.78 (≈ 0.956 µM)	0.2 (≈ 0.245 µM)	≤ 0.05	0.78 (≈ 0.956 µM)	0.2 (≈ 0.245 µM)	0.78 (≈ 0.956 µM)	≤ 0.05	3.13 (≈ 3.84 µM)	≤ 0.05	25 (≈ 30.6 µM)
